Measured values published in ChEMBL document CHEMBL1125911, “Synthesis and biological activity of new HMG-CoA reductase inhibitors. 3. Lactones of 6-phenoxy-3,5-dihydroxyhexanoic acids” (J Med Chem, 1991).

Tests used:
[1] = molecular target: T1, 3-hydroxy-3-methylglutaryl-coenzyme A reductase (Rattus norvegicus) (UniProt P51639); test: (§1) Inhibition of HMG-CoA reductase compared to mevinolin.
T1 sequence (whole entry): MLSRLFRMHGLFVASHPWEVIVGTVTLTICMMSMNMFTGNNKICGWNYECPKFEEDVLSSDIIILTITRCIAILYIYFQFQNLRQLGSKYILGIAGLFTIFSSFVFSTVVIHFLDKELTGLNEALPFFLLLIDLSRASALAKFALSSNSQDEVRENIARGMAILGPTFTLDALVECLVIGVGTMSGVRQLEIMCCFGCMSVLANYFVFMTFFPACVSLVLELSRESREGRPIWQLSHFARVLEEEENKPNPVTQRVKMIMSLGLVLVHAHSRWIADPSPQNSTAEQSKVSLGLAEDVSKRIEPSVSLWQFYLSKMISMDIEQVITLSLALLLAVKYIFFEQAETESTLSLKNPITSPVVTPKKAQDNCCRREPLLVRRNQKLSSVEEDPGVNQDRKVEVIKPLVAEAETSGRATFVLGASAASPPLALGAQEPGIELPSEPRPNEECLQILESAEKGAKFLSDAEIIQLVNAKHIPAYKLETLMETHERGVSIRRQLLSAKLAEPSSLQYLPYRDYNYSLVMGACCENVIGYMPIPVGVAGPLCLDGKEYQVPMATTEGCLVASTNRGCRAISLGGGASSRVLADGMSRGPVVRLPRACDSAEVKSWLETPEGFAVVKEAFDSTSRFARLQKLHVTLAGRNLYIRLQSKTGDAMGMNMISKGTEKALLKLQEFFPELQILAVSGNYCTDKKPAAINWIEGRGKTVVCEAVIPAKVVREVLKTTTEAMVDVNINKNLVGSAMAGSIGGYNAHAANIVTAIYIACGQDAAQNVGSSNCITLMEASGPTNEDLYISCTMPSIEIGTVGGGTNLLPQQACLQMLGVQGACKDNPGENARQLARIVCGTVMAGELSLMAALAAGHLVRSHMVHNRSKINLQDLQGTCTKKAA
Summary of the method: (§2)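 Solubilized, partially purified rat liver HMG-CoA reductase. IC50 from four or five inhibitor concentrations. Relative potency compared IC50 with mevinolin (set to 100), corrected for molecular weight.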

[2] = molecular target: T2, 3-hydroxy-3-methylglutaryl-coenzyme A reductase (Rattus norvegicus, UniProt P51639); test: In vitro inhibition of HMG-CoA reductase in solubilized rat liver.
T2 sequence (P51639 whole entry): T1 sequence (whole entry)

[3] = molecular target: T3, 3-hydroxy-3-methylglutaryl-coenzyme A reductase (Homo sapiens, UniProt P04035); test: Inhibition of the incorporation of sodium [14C]acetate into cholesterol in HEP G2 cells.; format: functional, cell-based, HepG2
T3 sequence (P04035 whole entry): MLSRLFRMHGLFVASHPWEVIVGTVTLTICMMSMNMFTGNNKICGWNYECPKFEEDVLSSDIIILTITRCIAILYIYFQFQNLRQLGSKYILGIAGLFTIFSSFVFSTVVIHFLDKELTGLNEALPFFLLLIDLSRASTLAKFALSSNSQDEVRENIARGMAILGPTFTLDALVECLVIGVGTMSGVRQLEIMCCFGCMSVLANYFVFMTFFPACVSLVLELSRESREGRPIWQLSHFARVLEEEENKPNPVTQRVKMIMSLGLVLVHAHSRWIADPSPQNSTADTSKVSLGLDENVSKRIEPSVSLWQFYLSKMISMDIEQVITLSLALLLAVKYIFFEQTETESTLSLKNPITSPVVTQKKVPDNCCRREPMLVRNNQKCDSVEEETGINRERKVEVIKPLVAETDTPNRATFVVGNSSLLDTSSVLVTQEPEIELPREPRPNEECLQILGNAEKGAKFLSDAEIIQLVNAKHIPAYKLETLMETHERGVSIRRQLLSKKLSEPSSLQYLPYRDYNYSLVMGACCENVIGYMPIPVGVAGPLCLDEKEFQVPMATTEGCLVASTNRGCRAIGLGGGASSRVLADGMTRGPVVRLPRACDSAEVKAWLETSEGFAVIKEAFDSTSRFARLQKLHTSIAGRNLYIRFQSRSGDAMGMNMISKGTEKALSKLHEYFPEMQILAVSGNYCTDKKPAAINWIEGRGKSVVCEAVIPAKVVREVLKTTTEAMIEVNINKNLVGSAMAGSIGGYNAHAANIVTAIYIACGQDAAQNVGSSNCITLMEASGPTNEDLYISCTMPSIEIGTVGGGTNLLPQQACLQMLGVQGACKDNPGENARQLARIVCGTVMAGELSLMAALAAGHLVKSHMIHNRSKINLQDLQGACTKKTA

[4] = molecular target: T4, 3-hydroxy-3-methylglutaryl-coenzyme A reductase (Homo sapiens) (UniProt P04035); test: as §1; format: functional; summary of the method: as §2
T4 sequence (whole entry): T3 sequence (P04035 whole entry)

[5] = molecular target: T2, 3-hydroxy-3-methylglutaryl-coenzyme A reductase; test: In vitro inhibition of solubilized HMG-CoA reductase in rat liver.
Sus scrofa = species: Sus scrofa; test: In vitro inhibition of Cu2+ catalyzed LDL oxidation; format: functional
Summary of the method: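 Porcine plasma LDL isolated by sequential ultracentrifugation (density 1.019-1.063 g/mL), dialysed against PBS pH 7.4, then diluted to 0.1 mg/mL protein. Preincubated 1 h at 37 °C under N2 with compound in ethanol. Oxidised with 5 μM Cu2+ for 2 h at 37 °C in air. Fluorescence read at ex 365/em 430 nm.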

Rattus norvegicus = species: Rattus norvegicus; test: Compound was tested for inhibition of microsomal lipid peroxidation and the potency relative to terbufucine was determined; format: functional
Summary of the method: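 Rat liver microsomes in 50 mM Tris-HCl pH 7.4 with 100 mM KCl and 6.0 mM MgCl2, final protein 0.4 mg/mL. Peroxidation was started with ADP (2 mM)/FeCl3 (10 μM) plus an NADPH-regenerating system. Incubation 30 min at 37 °C with shaking. Thiobarbituric acid reactive substances were read at 535 nm.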

Relative potency [1]	IC50 [2]	Structure (SMILES)	also measured
4	0.15 µM	O=C(O)C[C@H](O)CC(O)COc1c(Cl)cc(Cl)cc1C(CCOc1ccc(F)cc1)c1ccc(F)cc1 (stereo partly specified)	
< 1	> 1 µM	O=C(O)C[C@H](O)CC(O)COc1c(CCCOc2ccc(F)cc2)cccc1C1CCCC1 (stereo partly specified)	
	0.085 µM	O=C(O)C[C@H](O)CC(O)COc1c(Cl)cc(Cl)cc1C(F)(F)C1CCCCC1 (stereo partly specified)	IC50 [3]: 2.5 µM; Relative potency [4]: 2
8	0.095 µM	Cc1cc(C)c(OCC(O)C[C@@H](O)CC(=O)O)c(C(c2ccc(F)cc2)C2CCCCC2)c1 (stereo partly specified)	
	0.32 µM	CCC(C)(C)C(=O)NC(c1cc(C)cc(C)c1OCC(O)C[C@@H](O)CC(=O)O)C1CCCCC1 (stereo in doubt; 11w) [listing 1 of 2 here]	IC50 [3]: 15 µM
15	0.05 µM	Cc1cc(Cl)cc(CCCOc2ccc(Cl)cc2)c1OCC(O)C[C@@H](O)CC(=O)O (stereo partly specified)	
2	0.4 µM	CC(C)c1cc(-c2ccccc2)cc(CC2CCCCC2)c1OCC(O)C[C@@H](O)CC(=O)O (stereo partly specified)	IC50 [3]: 0.1 µM; Relative potency [4]: 50
		CCC(C)(C)OC(=O)C(c1cc(C)cc(C)c1OCC(O)C[C@@H](O)CC(=O)O)C1CCCCC1 (stereo in doubt; 11s) [listing 1 of 2 here]	Relative potency [4]: 3
	0.9 µM	Cc1c(OCC(O)C[C@@H](O)CC(=O)O)c(C(c2ccc(F)cc2)c2ccc(F)cc2)cc2ccccc12 (stereo partly specified)	IC50 [3]: 20 µM; Relative potency [4]: < 1
	> 1 µM	Cc1cc(C)c(OCC2C[C@@H](O)CC(=O)O2)c(C(Cl)C2CCCCC2)c1 (stereo partly specified)	IC50 [3]: 6.5 µM; Relative potency [4]: < 1
		CCC(C)(C)C(=O)NC(c1cc(C)cc(C)c1OCC(O)C[C@@H](O)CC(=O)O)C1CCCCC1 (stereo in doubt; 11x) [listing 1 of 2 here]	Relative potency [4]: < 1
		Cc1cc(-c2ccccc2)nc(-c2ccc(F)cc2)c1/C=C/[C@@H](O)C[C@@H](O)CC(=O)O	IC50 [5]: 0.038 µM
	0.1 µM	COc1ccc(C(c2ccc(F)cc2)c2cc(C)cc(C)c2OCC(O)C[C@@H](O)CC(=O)O)cc1 (stereo partly specified)	
	0.09 µM	Cc1cc(C)c(OCC(O)C[C@@H](O)CC(=O)O)c(C(c2ccc(F)cc2)c2cccc(C(F)(F)F)c2)c1 (stereo partly specified)	
		Cc1c(CCC(O)C[C@@H](O)CC(=O)O)c(-c2ccc(F)cc2)cn1-c1ccccc1 (stereo partly specified)	IC50 [5]: 0.035 µM
	0.5 µM	CCC(C)(C)OC(=O)C(c1cc(C)cc(C)c1OCC(O)C[C@@H](O)CC(=O)O)C1CCCCC1 (stereo in doubt; 11s) [listing 2 of 2 here]	IC50 [3]: 1.7 µM
	1 µM	Cc1cc(C(c2ccc(F)c(C)c2)c2cc(Cl)cc(Cl)c2OCC(O)C[C@@H](O)CC(=O)O)ccc1F (stereo partly specified)	
2	0.38 µM	CC(C)c1c(OCC(O)C[C@@H](O)CC(=O)O)c(C(c2ccc(F)cc2)c2ccc(F)cc2)cc2ccccc12 (stereo partly specified)	IC50 [3]: 3.5 µM; Relative potency [4]: 2
1	1 µM	Cc1c(OCC(O)C[C@@H](O)CC(=O)O)c(-c2ccc(F)cc2)nc2ccccc12 (stereo partly specified)	IC50 [3]: > 5 µM; Relative potency [4]: < 1
	0.07 µM	Cc1cc(C)c(OCC(O)C[C@@H](O)CC(=O)O)c(C(c2ccc(F)cc2)c2ccc(F)cc2)c1 (stereo partly specified)	
		CC(C)c1c(CCC(O)C[C@@H](O)CC(=O)O)c(-c2ccc(F)cc2)cn1-c1ccccc1 (stereo partly specified)	IC50 [5]: 0.003 µM
3	0.25 µM	Cc1cccc(CCCOc2ccc(F)cc2)c1OCC(O)C[C@@H](O)CC(=O)O (stereo partly specified)	

Relative potency [1]	IC50 [2]	Structure (SMILES)	also measured
		CC(C)(C)c1cc(C(C(=O)O)c2cc(C(C)(C)C)c(O)c(C(C)(C)C)c2)cc(C(C)(C)C)c1O [TERBUFICIN]	IC50 (Sus scrofa): 0.11 µM; Relative potency (Rattus norvegicus): 100
	0.27 µM	Cc1cc(Cl)c(OCC(O)C[C@@H](O)CC(=O)O)c(C(c2ccc(F)c(C)c2)c2ccc(F)c(C)c2)c1 (stereo partly specified)	
		O=C(O)C[C@H](O)C[C@H](O)/C=C/c1c(Cl)cc(Cl)cc1-c1ccc(F)cc1	IC50 [5]: 0.0045 µM
31	0.027 µM	O=C(O)C[C@H](O)CC(O)COc1c(Cl)cc(Cl)cc1CC1CCCCC1 (stereo partly specified)	
	0.47 µM	CCC(C)(C)C(=O)NC(c1cc(C)cc(C)c1OCC(O)C[C@@H](O)CC(=O)O)C1CCCCC1 (stereo in doubt; 11x) [listing 2 of 2 here]	IC50 [3]: 10 µM
< 1	> 1 µM	O=C(O)C[C@H](O)CC(O)COc1c(CCCOc2ccc(F)cc2)cc(Cl)cc1C1CCCC1 (stereo partly specified)	
9	0.095 µM	O=C(O)C[C@H](O)CC(O)COc1c(Cl)cc(Cl)cc1C(F)=C1CCCCC1 (stereo partly specified)	
12	0.075 µM	Cc1cc(Cl)cc(CC2CCCCC2)c1OCC(O)C[C@@H](O)CC(=O)O (stereo partly specified)	
4	0.19 µM	O=C(O)C[C@H](O)CC(O)COc1c(Cl)cc(Cl)cc1C(=O)C1CCCCC1 (stereo partly specified)	
	0.16 µM	Cc1cc(C)c(OCC(O)C[C@@H](O)CC(=O)O)c(C(C)c2ccc(F)cc2)c1 (stereo partly specified)	
9	0.1 µM	Cc1cc(C)c(OCC(O)C[C@@H](O)CC(=O)O)c(CC2CCCCC2)c1 (stereo partly specified)	
5	0.19 µM	O=C(O)C[C@H](O)CC(O)COc1c(Cl)cc(Cl)cc1-c1ccccc1 (stereo partly specified)	
< 1	> 1 µM	Cc1nc2ccccc2c(-c2ccccc2)c1OCC(O)C[C@@H](O)CC(=O)O (stereo partly specified)	IC50 [3]: > 5 µM; Relative potency [4]: < 1
	0.14 µM	Cc1cc(C)c(OCC(O)C[C@@H](O)CC(=O)O)c(C(CC(C)C)c2ccc(F)cc2)c1 (stereo partly specified)	
3	0.26 µM	O=C(O)C[C@H](O)CC(O)COc1cc(OCc2ccc(F)cc2)c(Cl)cc1Cl (stereo partly specified)	
	0.07 µM	Cc1cc(Cl)cc(C(c2ccc(F)cc2)c2ccc(F)cc2)c1OCC(O)C[C@@H](O)CC(=O)O (stereo partly specified)	
2		CCC(C)(C)C(=O)NC(c1cc(C)cc(C)c1OCC(O)C[C@@H](O)CC(=O)O)C1CCCCC1 (stereo in doubt; 11w) [listing 2 of 2 here]	Relative potency [4]: < 1
10	0.08 µM	Cc1cc(Cl)cc(CCCOc2ccc(F)cc2)c1OCC(O)C[C@@H](O)CC(=O)O (stereo partly specified)	
	0.06 µM	CCC(C)(C)OC(=O)C(c1cc(C)cc(C)c1OCC(O)C[C@@H](O)CC(=O)O)C1CCCCC1 (stereo in doubt; 11r) [listing 1 of 2 here]	IC50 [3]: 12 µM
	0.95 µM	O=C(O)C[C@H](O)CC(O)COc1c(Cl)cc(Cl)cc1C(c1ccc(F)cc1)c1ccc(F)cc1 (stereo in doubt; 11pp)	
16	0.05 µM	CC(C)c1c(OCC(O)C[C@@H](O)CC(=O)O)c(-c2ccc(F)cc2)nc2ccccc12 (stereo partly specified)	IC50 [3]: 0.25 µM; Relative potency [4]: 20
12		CCC(C)(C)OC(=O)C(c1cc(C)cc(C)c1OCC(O)C[C@@H](O)CC(=O)O)C1CCCCC1 (stereo in doubt; 11r) [listing 2 of 2 here]	Relative potency [4]: < 1
